Screening data (PubChem)
Compounds with a hit are over-represented: about 2.3% of the library has one in this group of screens.
Fam108B inh – mouse Fam108B serine hydrolase inhibitors, primary screen, counter-screen for RBBP9 inhibitor project, biochemical, fluorescence polarization; recombinant Fam108B, FP-Rh probe fluorescence polarization; inhibition, % at 9.51 µM; 0.33% of 300,000 active;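 active means inhibition above the screen mean inhibition plus 3 SD, computed separately per campaign, cut at about 18% in these data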;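 further: inhibitors lower polarization as less probe binds the enzyme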
PRMT1 inh – PRMT1 methyltransferase inhibitors, primary screen, biochemical, fluorescence polarization. AID 652257, 2013. 1.3% of 370,000 active. inhibition, % at 2.79 µM. Protein arginine N-methyltransferase 1 (Homo sapiens), Q99873. recombinant PRMT1, activity-based probe fluorescence polarization;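 active means inhibition above about 21% made by adding two undisclosed values, limit read from the data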
Target sequence (Q99873 whole entry, looked up): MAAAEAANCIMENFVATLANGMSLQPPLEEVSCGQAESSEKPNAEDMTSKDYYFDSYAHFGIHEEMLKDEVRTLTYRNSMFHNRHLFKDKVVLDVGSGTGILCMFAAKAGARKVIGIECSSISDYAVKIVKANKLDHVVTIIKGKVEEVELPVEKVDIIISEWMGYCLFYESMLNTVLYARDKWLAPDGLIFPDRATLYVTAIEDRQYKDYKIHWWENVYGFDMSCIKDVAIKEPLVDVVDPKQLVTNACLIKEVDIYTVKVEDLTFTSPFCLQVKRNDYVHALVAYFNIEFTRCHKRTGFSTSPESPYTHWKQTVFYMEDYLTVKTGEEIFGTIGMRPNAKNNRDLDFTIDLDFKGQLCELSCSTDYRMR
RBBP9 inh – human RBBP9 inhibitors, primary screen, biochemical, fluorescence polarization, FP-Rh probe, HTS. recombinant RBBP9. inhibition, % at 7.94 µM. Serine hydrolase RBBP9 (Homo sapiens), O75884. 0.2% of 220,000 active. AID 1515, 2009;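 active means inhibition above the campaign mean of all tested compounds plus 3 SD, cut at about 14% in these data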;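 further: plate controls were DMSO wells with RBBP9 for no effect and wells lacking RBBP9 protein for full effect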
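Material: RBBP9 protein. Amount: RBBP9 at 2.5 µM in dispensed solution, before mixing. Schedule: 30 min then 45 min, 25 °C. Medium: Tris buffer pH 8.0, NaCl, Pluronic. Measured by: fluorescence polarization. Measure: percent inhibition from mP, scaled between DMSO and no-protein wells. Replication: one well per compound.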
GSTO1 counter – inhibitors of recombinant GSTO1, primary screen, counter-screen for RBBP9 inhibitor project, biochemical, fluorescence polarization; Glutathione S-transferase omega-1 (Homo sapiens), P78417; activity-based probe fluorescence polarization; inhibition, % at 5.96 µM; 1.1% of 300,000 active; AID 1974, 2009;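 active means inhibition above the campaign mean inhibition plus 3 SD, cut at about 35% in these data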;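 further: 0% = GSTO1-1 with DMSO and 100% = wells lacking GSTO1-1 enzyme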
Target sequence (P78417 whole entry, looked up): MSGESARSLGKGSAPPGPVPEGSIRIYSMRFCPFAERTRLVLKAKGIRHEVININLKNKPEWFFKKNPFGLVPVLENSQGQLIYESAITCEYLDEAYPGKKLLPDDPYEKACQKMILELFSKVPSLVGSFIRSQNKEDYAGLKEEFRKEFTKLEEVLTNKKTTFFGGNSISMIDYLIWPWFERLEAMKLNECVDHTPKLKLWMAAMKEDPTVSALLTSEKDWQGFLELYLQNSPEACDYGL
PAD4 FP inh – human PAD4 inhibitors, primary screen, biochemical, fluorescence polarization, 1536-well format; Protein-arginine deiminase type-4 (Homo sapiens), Q9UM07; recombinant PAD4, RCA probe fluorescence polarization; inhibition, % at 6.36 µM; 0.41% of 330,000 active;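 active means percent inhibition above a cutoff equal to the mean of all tested compounds plus 3 SD, cut at about 15% in these data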;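 further: 0% = PAD4 with RCA probe and DMSO and 100% = probe without PAD4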
PME-1 primary – PME-1 inhibitors via competitive probe labeling, primary screen, biochemical, fluorescence polarization, FP-Rh probe, HTS; recombinant PME-1; 0.53% of 320,000 active; inhibition, % at 5.9 µM; AID 2130, 2009; Protein phosphatase methylesterase 1 (Homo sapiens), Q9Y570;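 active means inhibition above the campaign mean of all compounds plus 3 SD, cut at about 26% in these data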;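 further: competitive labeling of PME-1 active site by serine hydrolase directed probe; 0% = PME-1 with DMSO and 100% = wells lacking PME-1 enzyme; inhibitors block probe labeling so polarization falls and inhibition rises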
The depositor's hits bear a star; . = no result shown.

SMILES | Fam108B inh | PRMT1 inh | RBBP9 inh | GSTO1 counter | PAD4 FP inh | PME-1 primary
CCOC(=O)Cc1nnc(NC(=O)CSc2nnc3c4ccccc4n(C)c3n2)s1 | -8 | 2 | -7 | 35* | -2 | -5
O=C(COc1ccccc1)NC1C(=O)N2C(C(=O)O)=C(Cl)CSC12 (centres undefined) | -2 | 24* | . | -2 | 7 | -1
O=C(O)c1ccc(N=Nc2c(O)[nH]c3cc(Cl)ccc23)cc1 | 2 | 0 | 0 | -7 | -4 | 53*
Cc1ccccc1Cn1c(=N)n(CC(=O)c2ccc([N+](=O)[O-])cc2)c2ccccc21 | -6 | 1 | 1 | 0 | 1 | -4
COc1cc(C(=O)Nc2nc(C)c(Cc3ccc4c(c3)OCO4)s2)cc(OC)c1OC | -9 | 23* | -19 | -2 | -2 | -10
COc1ccc(-c2nc3cnccn3c2Nc2ccc(C)cc2)cc1 | -1 | 1 | -4 | 0 | -7 | 1
CN(Cc1ccccc1)C(c1cc2ccccc2o1)c1nnnn1C(C)(C)C (centres undefined) | . | 3 | . | . | . | .
COc1ccc(S(=O)(=O)N2CCN(CC(=O)NC(Cc3ccccc3)C(C)=O)CC2)cc1 (centres undefined) | . | -2 | . | . | 0 | .
O=C(N/N=C/c1c[nH]c2ccccc12)c1sc2ccccc2c1Cl | 14 | 0 | -2 | -25 | -1 | 33*
S=c1[nH]nc(-c2ccc3ccccc3n2)n1-c1ccc2ncccc2c1 | 5 | 21* | -5 | 2 | 7 | 0
C[C@@H]1CCC[C@]2(O[C@@H](CCO)C[C@@H](O)[C@@H]2O)O1 | 0 | 2 | . | -5 | 0 | 1
O=C(NC1CCCC1)C1CC(=O)N(c2ccc(F)c(Cl)c2)C1 (centres undefined) | 2 | 2 | . | -5 | -1 | -1
COc1cccc(CC(NC(C)=O)C(=O)NC2CCN(C(=O)c3ccc(Cl)cc3)CC2)c1 (centres undefined) | . | -4 | . | . | . | .
S=c1[nH]nc(COc2ccccc2)n1/N=C/c1ccccc1Cl | 5 | 23* | . | 7 | 4 | -2
Cc1ccc(C(C[N+](=O)[O-])Sc2ccc(N)cc2)cc1 (centres undefined) | 0 | 67* | -4 | 8 | 6 | -2
COc1ccc(NS(=O)(=O)c2cccc(C(=O)NCc3ccco3)c2)cc1 | 0 | 23* | . | 7 | -1 | 4
COc1cc(OC)cc(-c2nnc(SCc3ccc(C(=O)O)cc3)o2)c1 | 5 | 22* | . | 3 | -2 | 6
O=C1C(=O)c2cccnc2-c2ncccc21 | . | 22* | . | . | . | .
COc1ccccc1Nc1nc(-c2sc(NC(=O)c3ccccc3)nc2C)cs1 | 1 | 3 | -1 | 1 | -4 | 1
Cc1cc(C)cc(N=Cc2ccc([N+](=O)[O-])s2)c1 | 7 | 1 | -8 | 36* | -6 | 3
CC(=O)OCC1=C(C(=O)O)N2C(=O)[C@@H](NC(=O)Cc3cccs3)[C@H]2SC1 | -3 | 11 | -6 | 6 | 1 | 0
CC1=C(C(=O)OCc2ccccc2)N2C(=O)[C@@H](NC(=O)COc3ccccc3)[C@H]2SC1 | 2 | -2 | . | -5 | -9 | 2
COc1ccc(C(=O)NCCS(=O)(=O)NCc2ccc(F)cc2)cc1 | 2 | 1 | . | -2 | -9 | -1
CCC(C)n1c(SC(C)C#N)nc2ccccc2c1=O (centres undefined) | 4 | -1 | -2 | 6 | -4 | 1
COC(=O)C1=C(C)N(C)C(=O)NC1c1cc2c(cc1[N+](=O)[O-])OCO2 (centres undefined) | 7 | 10 | -2 | 36* | 4 | 1
SMILES | Fam108B inh | PRMT1 inh | RBBP9 inh | GSTO1 counter | PAD4 FP inh | PME-1 primary
COc1ccc(N(C(=O)c2cnccn2)C(C(=O)NC2CCCCC2)c2ccc(Cl)cc2)cc1 (centres undefined) | 0 | 1 | -1 | 5 | 3 | -2
Cc1ccc2c(CN3CCCCC3C)cc(=O)oc2c1C (centres undefined) | . | 1 | . | . | . | .
Cc1ccc(C(=O)Nc2cccc([N+](=O)[O-])c2)cc1S(=O)(=O)Nc1ccc(C(=O)O)cc1 | -1 | 3 | 6 | 0 | 4 | -1
CCCn1c(=O)c(C(=O)OCC)c(O)c2cc(Br)ccc21 | -3 | 2 | -6 | 1 | -1 | 0
CN(Cc1ccc(F)cc1)Cc1nc(-c2ccccc2)no1 | -3 | -2 | . | 2 | -6 | 4
Cc1ccc(NC(=O)CN(C)Cc2c(O)ccc3ccccc23)cc1 | 5 | 21* | . | 10 | 1 | -2
CCN(CC)c1ccc(-c2nn3c(-c4ccccc4OC)nnc3s2)cc1 | 5 | . | -11 | 2 | -3 | 28*
O=C(O)COc1ccc(Br)cc1C(c1c(C(=O)O)[nH]c2ccccc12)c1c(C(=O)O)[nH]c2ccccc12 | 7 | . | . | 55* | 3 | 0
Cc1ccc(NC(=O)CS(=O)CC(=O)N(CC(=O)NC2CCCC2)c2ccc3c(c2)OCCO3)cc1 (centres undefined) | -3 | 4 | -5 | -5 | -3 | -2
COc1ccc(/C=C2\Sc3ccc(C(=O)N4CCN(Cc5ccccc5)CC4)cc3N(C)C2=O)cc1OC | -2 | -3 | . | -80 | 4 | 42*
O=C(O)c1cccc(Cn2c(Cl)c(/C=N/NC(=O)c3cccc(O)c3)sc2=O)c1 | 0 | 4 | -5 | -5 | 2 | -3
CCOC(=O)c1c2c(n(C)c1COC)C(=O)C(=O)c1ccc(Br)cc1-2 | 29* | . | -6 | 56* | 1 | -4
O=C(O)c1cccc(Cn2c(Cl)c(/C=N/NC(=O)c3ccccc3)sc2=O)c1 | 0 | 7 | -8 | 17 | -2 | 2
O=C(O)/C(=C\c1ccc(Cl)c([N+](=O)[O-])c1)c1ccc(S(=O)(=O)N2CCCC2)s1 | . | 23* | . | . | 2 | 0
CCOc1ccc(/C=N/Nc2nc(C)cs2)c(O)c1 | . | 21* | . | . | . | .
CC(C)(C)N(NC(=O)NCCCl)C(=O)c1ccccc1Cl | . | -2 | . | . | . | .
O=C(O)c1cc(-c2ccc(/C=c3\sc4nc5ccc(Br)cc5n4c3=O)o2)ccc1Cl | 0 | . | . | 41* | -3 | 15
Cc1nn(C)c(C)c1N1C(=O)c2cccc3c(N)ccc(c23)C1=O | 10 | 180* | 0 | 12 | 31* | 18
Cc1nc(=O)c(-c2ccccc2)c(C)n1-c1cccc(C(=O)O)c1 | -2 | 0 | 4 | 0 | -1 | 6
CCN1CCN(C(=S)Nc2cccc(C(F)(F)F)c2)CC1 | -3 | -1 | 1 | 2 | -2 | -6
CSc1ccc(/C=N\Nc2nncn2N)cc1 | -1 | 2 | . | 14 | 42* | 8
O=C(Cc1cccs1)N/N=C\c1ccc([N+](=O)[O-])s1 | 0 | 3 | 1 | 13 | -7 | 1
CCCOc1ccc(-c2nc3c(c(=O)[nH]c(=O)n3Cc3ccccc3)n2CCO)cc1OCC | 2 | 10 | . | 4 | -2 | 0
CCOC(=O)c1c(NC(=S)NC)sc2c1CC(C)(C)SC2 | -1 | 24* | -4 | 2 | -1 | 1
